{
  "source": "paper PMC8026699",
  "about": "(Cancer research, 2021)",
  "key": {"[1]": {"tested_on": "SKBr3 cells", "test": "Growth of SKBr3 cells", "type": "cell-based, human", "conditions": "SKBr3, 10 μM, 72 hours, H1 conditions, 200 μM sodium acetate"}, "[2]": {"tested_on": "BT474 tumors", "test": "BT474 tumor xenograft growth", "type": "in vivo, mouse", "conditions": "BT474, 100 mpk daily IP", "how_it_was_run": "(§1)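 Female NSG mice, 5–6 weeks old, received subcutaneous PBS:Matrigel grafts: BT474 at 1×10^6 (with a 60-day 17β-estradiol pellet at the neck), MDA-MB-468 at 5×10^6, or WHIM12 PDX cells at 2×10^6. Once tumors established, mice were randomized to daily IP or oral gavage. Arms: vehicle (10% DMSO, 20% solutol, 70% water with 0.5% Tween20) or 100 mg/kg test compound. Calipers thrice weekly; volume (L × W²)/2.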"}, "[3]": {"tested_on": "Brpkp110 tumors", "test": "Brpkp110 tumor growth in NSG mice", "type": "in vivo, mouse", "how_it_was_run": "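Brpkp110 cells (5×10^5 in PBS:Matrigel) implanted subcutaneously in 5–6-week-old female NSG mice, then randomized. Daily dosing: vehicle (10% DMSO, 20% solutol, 70% water with 0.5% Tween20) or 100 mg/kg test compound. Volume (L × W²)/2 from calipers thrice weekly. Resected tumors: formalin-fixed, paraffin-embedded, citrate steam retrieval, H2O2 block, Ki67 antibody, DAB with hematoxylin counterstain.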"}, "[4]": {"tested_on": "WHIM12 tumors", "test": "WHIM12 PDX tumor growth", "type": "in vivo, mouse", "conditions": "WHIM12 (ACSS2 low), 100 mpk daily PO", "how_it_was_run": "as §1"}, "[5]": {"tested_on": "Brpkp110 cells", "test": "13C6-glucose dependent palmitate synthesis in Brpkp110 cells", "type": "cell-based, mouse", "conditions": "Brpkp110, normoxia, 10% dialyzed FBS", "how_it_was_run": "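Cells grown 4 h under normoxia in SMEM with 10% dialyzed FBS and 5.5 mM uniformly labeled 13C6-glucose. Lipids extracted with methanol/chloroform/PBS and saponified in 0.3 M KOH in 90% methanol at 70°C for 1 h. Fatty acids recovered into hexane and palmitate labeling measured by C18 reverse-phase LC-MS.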"}, "[6]": {"test": "Body weight in tumor xenograft studies", "type": "in vivo, mouse", "conditions": "100 mg/kg daily IP or oral gavage vs vehicle", "how_it_was_run": "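Female NSG mice, 5–6 weeks old, carried subcutaneous tumours in PBS:Matrigel (BT474 with a 17β-estradiol pellet; MDA-MB-468, WHIM12, A7C11, Brpkp110) or BT474 mammary fat-pad orthografts. After tumour establishment, mice were randomized and dosed daily by IP injection or oral gavage. Groups received vehicle (10% DMSO, 20% solutol, 70% water containing 0.5% Tween20) or test compound at 100 mg/kg.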"}, "[7]": {"test": "Human liver microsomal stability", "type": "in vitro ADME", "conditions": "0.5 μM compound, 0.5 mg/mL microsomes; compared with VY-3-249", "how_it_was_run": "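Incubations: 0.5 μM compound, 0.5 mg/mL liver microsomes, NADPH-regenerating system, potassium phosphate pH 7.4. Timed aliquots quenched in acetonitrile with internal standard; no-cofactor controls run. LC-MS/MS analyte/internal-standard peak-area ratios. Elimination constant fitted by nonlinear regression; t1/2 from k = 0.693/t1/2. CLint scaled with 48 (mouse) or 39.7 (human) mg protein/g liver. n = 1.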"}, "[8]": {"tested_on": "sgACSS2 Brpkp110 tumors", "test": "sgACSS2 Brpkp110 tumor growth in mice", "type": "in vivo, mouse", "conditions": "sgACSS2 Brpkp110 (ACSS2 knockout) tumors", "how_it_was_run": "(§2)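 Parental or CRISPR-Cas9 sgAcss2 cells (lentiviral, blasticidin-selected pools) implanted subcutaneously into 5–6-week-old female NSG mice in PBS:Matrigel: A7C11 at 5×10^5, Brpkp110 at 5×10^5. Calipers read tumors three times weekly. Volume = (L × W²)/2, L being the longer measurement; not blinded.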"}, "[9]": {"tested_on": "BT474, MDA-MB-468, and WHIM12 tumors", "test": "Heavy acetate stable isotope tracing in tumors", "type": "in vivo, mouse", "how_it_was_run": "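Tumor-bearing mice received 2% D3- or 13C2-acetate in drinking water for two days, plus a 2 g/kg IP heavy-acetate bolus 90 min before sacrifice. Tumors excised under anesthesia and flash-frozen. Extraction at 40 mg/mL in methanol/acetonitrile/water (5:3:2) by bead homogenization, cleared twice. Citrate labeling analysed by HILIC LC-MS.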"}, "[10]": {"test": "Pharmacokinetic analysis in CD-1 mice", "type": "in vivo, mouse", "conditions": "oral gavage 30 mg/kg, intravenous 2 mg/kg, intraperitoneal 10 mg/kg", "how_it_was_run": "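Formulation: 10% DMSO, 10% Solutol, 80% PBS. Dosing in CD-1 mice based on 28 g average weight. Three mice per time point; trunk blood collected into K2-EDTA and kept on wet ice until centrifugation. Plasma extracted in acetonitrile/water with tolbutamide internal standard, centrifuged, supernatant analysed by LC-MS. Mean ± S.D.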"}, "[11]": {"tested_on": "MDA-MB-468 tumors", "test": "MDA-MB-468 tumor xenograft growth", "type": "in vivo, mouse", "conditions": "MDA-MB-468 (ACSS2 high), 100 mpk daily PO", "how_it_was_run": "as §1"}, "[12]": {"tested_on": "Brpkp110 cells", "test": "13C2-acetate labeling of palmitate in Brpkp110 cells", "type": "cell-based, mouse", "conditions": "Brpkp110, N10 and H1, 24 hr, 100 μM 13C2-acetate", "how_it_was_run": "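Cells labeled 24 h with 100 μM 13C2-acetate in SMEM under N10 (normoxia, 10% dialyzed FBS) or H1 (1% O2, 1% dialyzed FBS). Vehicle or test compound present; for BT474 in H1, a 10-fold dilution series. Lipids extracted with methanol/chloroform/PBS, saponified in 0.3 M KOH/90% methanol at 70°C for 1 h, then hexane-extracted. Palmitate labeling read by C18 reverse-phase LC-MS. n = 3, mean ± S.D.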"}, "[13]": {"tested_on": "A7C11 tumors", "test": "A7C11 tumor growth in mice", "type": "in vivo, mouse", "conditions": "A7C11 (ACSS2 low) tumors", "how_it_was_run": "as §2"}, "[14]": {"tested_on": "BT474 cells", "test": "Growth of BT474 cells", "type": "cell-based, human", "conditions": "BT474, 10 μM, 72 hours, H1 conditions, 200 μM sodium acetate"}, "[15]": {"tested_on": "ACSS1 in BT474 cells", "test": "13C2-acetate labeling of citrate in BT474 cells", "type": "cell-based, human", "how_it_was_run": "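Cells grown 24 h in serum-like modified Eagle's medium (SMEM) with 0.1 mM uniformly labeled 13C2-acetate. Conditions were normoxia with 10% dialyzed FBS (N10) or 1% O2 hypoxia with 1% dialyzed FBS (H1). Vehicle or test compound present. Cells washed in ice-cold PBS and extracted with methanol/acetonitrile/water (5:3:2) at 4°C for 5 min. Cleared extracts analysed by HILIC LC-MS on a Q Exactive HF-X.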"}},
  "data": [
    {"smiles": "CCn1c(C(O)(c2ccccc2)c2ccccc2)nc2ccc(C(=O)NC[C@@H](C)O)cc21", "note": "[VY-3-135, (R)-1-ethyl-2-(hydroxydiphenylmethyl)-N-(2-hydroxypropyl)-1H-benzo[d]imidazole-6-carboxamide]", "values": [
      {"measurement": "cell growth", "setting": "[1]", "value": "modest growth inhibition"},
      {"measurement": "tumor regression by the end of the regimen", "setting": "[2]; n = 5 mice per group", "value": "two of the tumors in VY-3-135 treated group were not palpable by the end of the regimen, with one tumor fully regressing"},
      {"measurement": "tumor growth", "setting": "[2]; two weeks of treatment", "value": "completely abrogated tumor growth"},
      {"measurement": "tumor growth", "setting": "[3]; Brpkp110 (ACSS2 high), 100 mpk daily IP", "value": "marked inhibition"},
      {"measurement": "Ki67 staining of tumors (proliferation)", "setting": "[3]; Brpkp110 tumors", "value": "less proliferative"},
      {"measurement": "tumor growth", "setting": "[4]", "value": "mostly ineffective"},
      {"measurement": "13C6-glucose dependent palmitate synthesis", "setting": "[5]", "value": "did not affect"},
      {"measurement": "body weight", "setting": "[6]", "value": "No significant differences in body weight"},
      {"measurement": "stability in human liver microsomal assay", "setting": "[7]", "value": "superior stability"},
      {"measurement": "tumor growth", "setting": "[8]", "value": "no further effect on tumor growth"},
      {"measurement": "D3-acetate labeling of citrate in MDA-MB-468 tumors", "setting": "[9]; MDA-MB-468 tumors", "value": "increase in D3-acetate labeling of citrate"},
      {"measurement": "D3-acetate or 13C2-acetate labeling of citrate in tumors", "setting": "[9]; readout of ACSS1", "value": "did not observe any inhibitory effect"},
      {"measurement": "absorption", "setting": "[10]", "value": "completely absorbed by all routes of administration"},
      {"measurement": "exposure", "setting": "[10]", "value": "good exposure"},
      {"measurement": "tumor growth", "setting": "[11]", "value": "repressed"},
      {"measurement": "acetate dependent labeling of palmitate by 13C2-acetate", "setting": "[12]", "value": "efficiently blocked"},
      {"measurement": "tumor growth", "setting": "[13]", "value": "but not WHIM12 and A7C11 tumors"},
      {"measurement": "cell growth", "setting": "[14]", "value": "modest growth inhibition"},
      {"measurement": "13C2-acetate labeling of citrate", "setting": "[15]; BT474, H1 conditions, 24 hr", "value": "did not decrease"},
      {"measurement": "M+2 citrate (acetate contribution to the TCA cycle)", "setting": "[15]; BT474, hypoxia and low serum stressed cells", "value": "increased M+2 citrate"}
    ]}
  ]
}
